Results taken from ChEMBL document CHEMBL1806480, “New condensed pyrroles of potential biological interest syntheses and structure-activity relationship studies” (2011).
In brackets after ≈: the same amount, converted by molar mass. Activity calls are given as the source filed them. The calls are words filed in the database; no cut-off is given here.

Experiments:
Bacillus subtilis [1] = test: Antimicrobial activity against Bacillus subtilis ATCC 6633 after 24 hrs by microdilution technique; type: functional; conditions: for MIC: ATCC 6633, 24 h
In short: (§1)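 MIC by microdilution per NCCLS 1997 guidelines. Bacteria were subcultured overnight on Mueller-Hinton agar at 37 °C and passaged at least twice. Compounds were serially two-fold diluted in DMSO from 1024 to 16, mixed with nutrient agar, and inoculated. Incubation was 37 °C in a humid chamber for 24 h. MIC = lowest concentration completely inhibiting macroscopic growth. DMSO, organism-only and medium-only wells served as controls.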

Staphylococcus aureus [2] = test: Antimicrobial activity against Staphylococcus aureus ATCC 29213 after 24 hrs by microdilution technique; type: functional; conditions: ATCC 29213, 24 h; in short: as §1
Escherichia coli [3] = test: Antimicrobial activity against Escherichia coli ATCC 25922 after 24 hrs by microdilution technique; type: functional; conditions: ATCC 25922, 24 h
In short: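 MIC by two-fold serial microdilution on Mueller-Hinton agar per NCCLS 1997. Compounds were dissolved in DMSO at 1024, 512, 256, 128, 64, 32 and 16 […] and mixed with sterile nutrient agar, then inoculated with bacteria subcultured overnight at 37 °C on MHA (passaged at least twice). Incubation was 37 °C in a humid chamber and endpoints were read at 24 h. MIC is the lowest concentration completely inhibiting macroscopic growth. DMSO, organism-only and medium-only wells served as controls.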

Pseudomonas aeruginosa [4] = test: Antimicrobial activity against Pseudomonas aeruginosa ATCC […] after 24 hrs by microdilution technique; type: functional; in short: as §1
Rattus norvegicus [5] = test: Antiinflammatory activity in male Sprague-Dawley rats assessed as inhibition of carrageenan-induced rat paw edema dosed subcutaneously equimolar to 70 mg/kg, sc ibuprofen administered 1 hr before carrageenan challenge measured 3 hrs post carrageenan challenge relative to control; type: functional; conditions: route subcutaneous
In short: (§2)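 Male Sprague-Dawley rats, 150–170 g, 5 per group. Compounds were given subcutaneously in DMSO at doses equimolar to the reference. One hour later, 0.1 mL of 1% carrageenan was injected subplantar into the right hind paw. Right-minus-left paw volume was read by water plethysmometer at 1, 2, 3 and 4 h. %inhibition = (1 − swelling treated/swelling control) × 100. Controls received DMSO s.c. Mean ± SE reported.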

Rattus norvegicus [6] = test: Antiinflammatory activity in male Sprague-Dawley rat assessed as inhibition of carrageenan-induced rat paw edema dosed subcutaneously equimolar to 70 mg/kg, sc ibuprofen administered 1 hr before carrageenan challenge measured 1 hr post carrageenan challenge relative to control; type: functional; conditions: route subcutaneous; in short: as §2
Rattus norvegicus [7] = test: Antiinflammatory activity in male Sprague-Dawley rats assessed as inhibition of carrageenan-induced rat paw edema dosed subcutaneously equimolar to 70 mg/kg, sc ibuprofen administered 1 hr before carrageenan challenge measured 2 hrs post carrageenan challenge relative to control; type: functional; conditions: route subcutaneous; in short: as §2
Rattus norvegicus [8] = test: Antiinflammatory activity in male Sprague-Dawley rats assessed as inhibition of carrageenan-induced rat paw edema dosed subcutaneously equimolar to 70 mg/kg, sc ibuprofen administered 1 hr before carrageenan challenge measured 4 hrs post carrageenan challenge relative to control; type: functional; conditions: route subcutaneous; in short: as §2
Candida albicans = test: Antimicrobial activity against Candida albicans ATCC 10231 at 20 to 30 ug/ml after 24 hrs by disk diffusion method; type: functional, organism-based
In short: (§3)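 Disc diffusion per Bauer et al. Inhibition zones were recorded. DMSO served as the solvent control. Amoxicillin and fluconazole served as reference agents.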

Pseudomonas aeruginosa [9] = test: Antimicrobial activity against Pseudomonas aeruginosa ATCC […] at 20 to 30 ug/ml after 24 hrs by disk diffusion method; type: functional, organism-based; in short: as §3
Escherichia coli [10] = test: Antimicrobial activity against Escherichia coli ATCC 25922 at 20 to 30 ug/ml after 24 hrs by disk diffusion method; type: functional, organism-based; in short: as §3
Mycolicibacterium phlei = test: Antimicrobial activity against Mycobacterium phlei ATCC 10142 at 20 to 30 ug/ml after 24 hrs by disk diffusion method; type: functional, organism-based
Staphylococcus aureus [11] = test: Antimicrobial activity against Staphylococcus aureus ATCC 29213 at 20 to 30 ug/ml after 24 hrs by disk diffusion method; type: functional, organism-based; in short: as §3
Bacillus subtilis [12] = test: Antimicrobial activity against Bacillus subtilis ATCC 6633 at 20 to 30 ug/ml after 24 hrs by disk diffusion method; type: functional, organism-based; in short: as §3

Row | MIC (Bacillus subtilis [1]) [µg/mL] | SMILES | MIC (Staphylococcus aureus [2]) [µg/mL] | MIC (Escherichia coli [3]) [µg/mL] | MIC (Pseudomonas aeruginosa [4]) [µg/mL] | inhibition in vivo (Rattus norvegicus [5]) [%] | inhibition in vivo (Rattus norvegicus [6]) [%] | inhibition in vivo (Rattus norvegicus [7]) [%] | inhibition in vivo (Rattus norvegicus [8]) [%] | inhibition in vivo at 70 mg/kg (Rattus norvegicus [7]; dose equimolar to 70 mg/kg ibuprofen) [%] | Activity (Candida albicans) | Activity (Pseudomonas aeruginosa [9]) | Activity (Escherichia coli [10]) | Activity (Mycolicibacterium phlei) | Activity (Staphylococcus aureus [11]) | Activity (Bacillus subtilis [12]) | Activity (Bacillus subtilis [1])
1 |  | Cc1c(-n2c(-c3ccccc3)c(-c3ccccc3)c3c(NN)ncnc32)n(C)n(-c2ccccc2)c1=O |  |  |  | 65.1 | 43.7 | 46.1 | 54 |  |  |  |  |  |  |  | 
2 |  | Cc1c(-n2c(-c3ccccc3)c(-c3ccccc3)c3c(Nc4ccccc4)ncnc32)n(C)n(-c2ccccc2)c1=O |  |  |  | 13 | 1.99 | 5.11 | 27.9 |  |  |  |  |  |  |  | 
3 |  | CC(C)Cc1ccc(C(C)C(=O)O)cc1 (stereo not drawn) [IBUPROFEN] |  |  |  | 60.7 | 6.08 |  | 69.5 | 45 |  |  |  |  |  |  | 
4 |  | Cc1c(-n2c(-c3ccccc3)c(-c3ccccc3)c3c2ncn2ncnc32)n(C)n(-c2ccccc2)c1=O |  |  |  | 9.9 | 1.73 | 4.92 | 28.7 |  |  |  |  |  |  |  | 
5 |  | Cc1ccccc1Nc1ncnc2c1c(-c1ccccc1)c(-c1ccccc1)n2-c1c(C)c(=O)n(-c2ccccc2)n1C |  |  |  | 13.3 | 1.95 | 5.17 | 28 |  |  |  |  |  |  |  | 
6 |  | Cc1c(-n2c(-c3ccccc3)c(-c3ccccc3)c3c(=S)[nH]cnc32)n(C)n(-c2ccccc2)c1=O |  |  |  | 73.3 | 0 | 0 | 64.3 |  | inactive | inactive | inactive | inactive | inactive | inactive | 
7 | 512 (≈ 1150 µM) | Cc1c(-n2c(N)c(C#N)c(-c3ccccc3)c2-c2ccccc2)n(C)n(-c2ccccc2)c1=O |  |  |  | 62.6 | 9.5 | 36.5 | 64.7 |  |  |  |  |  |  |  | 
8 |  | Cc1c(-n2c(-c3ccccc3)c(-c3ccccc3)c3c2ncn2nnnc32)n(C)n(-c2ccccc2)c1=O |  |  |  |  |  |  |  |  | inactive | inactive | inactive | inactive | inactive | inactive | 
9 |  | Cc1nc2c(c(-c3ccccc3)c(-c3ccccc3)n2-c2c(C)c(=O)n(-c3ccccc3)n2C)c(=O)[nH]1 |  |  |  | 13.2 | 2.16 | 5.37 | 27.6 |  |  |  |  |  |  |  | Active
10 | 512 (≈ 1080 µM) | Cc1c(-n2c(-c3ccccc3)c(-c3ccccc3)c3c(=N)[nH]cnc32)n(C)n(-c2ccccc2)c1=O |  |  |  | 11.4 | 0.89 | 2.35 | 27.5 |  |  |  |  |  |  |  | 
11 | 256 (≈ 541 µM) | Cc1c(-n2c(-c3ccccc3)c(-c3ccccc3)c3c(=O)[nH]cnc32)n(C)n(-c2ccccc2)c1=O |  |  |  | 60 | 63 | 60.6 | 27.1 |  | inactive | inactive | inactive | inactive | inactive | inactive | 
12 |  | Cc1c(-n2c(-c3ccccc3)c(-c3ccccc3)c3c(Cl)ncnc32)n(C)n(-c2ccccc2)c1=O |  |  |  |  |  |  |  |  | inactive | inactive | inactive | inactive | inactive | inactive | 
13 |  | Cc1c(-n2c(-c3ccccc3)c(-c3ccccc3)c3c(N/N=C/c4ccccc4)ncnc32)n(C)n(-c2ccccc2)c1=O |  |  |  | 90.8 | 47.8 | 59.6 | 48.4 |  |  |  |  |  |  |  | 
14 |  | CCO/C=N/c1c(C#N)c(-c2ccccc2)c(-c2ccccc2)n1-c1c(C)c(=O)n(-c2ccccc2)n1C |  |  |  |  |  |  |  |  | inactive | inactive | inactive | inactive | inactive | inactive | 
15 |  | Cc1c(-n2c(N)c(C(N)=O)c(-c3ccccc3)c2-c2ccccc2)n(C)n(-c2ccccc2)c1=O |  |  |  | 47.8 | 19.1 | 26.1 | 62.5 |  | inactive | inactive | inactive | inactive | inactive | inactive | 
16 | 256 (≈ 525 µM) | CC(=O)Nc1c(C#N)c(-c2ccccc2)c(-c2ccccc2)n1-c1c(C)c(=O)n(-c2ccccc2)n1C | 256 (≈ 525 µM) |  |  | 66.5 | 1.73 | 3.07 | 46.4 |  |  |  |  |  |  |  | 

Row | SMILES | MIC (Bacillus subtilis [1]) [µg/mL] | MIC (Staphylococcus aureus [2]) [µg/mL] | MIC (Escherichia coli [3]) [µg/mL] | MIC (Pseudomonas aeruginosa [4]) [µg/mL] | inhibition in vivo (Rattus norvegicus [5]) [%] | inhibition in vivo (Rattus norvegicus [6]) [%] | inhibition in vivo (Rattus norvegicus [7]) [%] | inhibition in vivo (Rattus norvegicus [8]) [%] | inhibition in vivo at 70 mg/kg (Rattus norvegicus [7]; dose equimolar to 70 mg/kg ibuprofen) [%] | Activity (Candida albicans) | Activity (Pseudomonas aeruginosa [9]) | Activity (Escherichia coli [10]) | Activity (Mycolicibacterium phlei) | Activity (Staphylococcus aureus [11]) | Activity (Bacillus subtilis [12]) | Activity (Bacillus subtilis [1])
17 | CC1(C)S[C@@H]2[C@H](NC(=O)[C@H](N)c3ccc(O)cc3)C(=O)N2[C@H]1C(=O)O [AMOXICILLIN] | 64 (≈ 175 µM) | 1 (≈ 2.74 µM) | 256 (≈ 701 µM) | 64 (≈ 175 µM) |  |  |  |  |  |  |  |  |  |  |  | 
